PubChem BioAssay AID617 (SRMLSC, 2007)

Tested on: E. coli BW25113 ΔtolC growth inhibition, OD615
Assay: E. coli ΔtolC antibacterial growth inhibition – strain BW25113 ΔtolC::kan, dose response (AID 617)
Procedure, shortened: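 system = E. coli BW25113 tolC deletion strain (ΔtolC::kan), whole bacterial cells | technique = optical density (absorbance) at 615 nm | dosing = compounds in serially diluted dose-response series | times = bacterial growth with compound for 20 h, 37 °C | evaluation = growth-inhibition IC50 from four-parameter logistic curve, bounds set to 0% and 100%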

SMILES | IC50
O=C(CSc1nc2ccccc2o1)Nc1nc2c(s1)CCCC2 | 8.02 µM
COC(=O)c1ccc(C2c3c(n[nH]c3C)C(=O)N2c2ccc(C)cc2)cc1 (stereo unspecified) | 4.38 µM
COc1nnc(-c2ccc(N3CCCCC3)c(N)c2)c2ccccc12 | 11.9 µM
CCCOC(=O)c1ccc(Oc2cn[nH]c2-c2ccc(OCC)cc2O)cc1 | 13.6 µM
Oc1ccc(Br)cc1-c1nc2cnccn2c1NC1CCCC1 | 10.5 µM
O=S(=O)(Nc1nc2ccccc2nc1NCc1ccco1)c1cccs1 | 8.75 µM
CCC(=NCc1ccc2c(c1)OCO2)c1c(O)n(C2CCCCC2)c(=O)[nH]c1=O | 12 µM
CN(C)c1ccc(/C=N/n2ncc3ccccc32)cc1 | 34.6 µM
Cc1ccccc1OCCCCc1c(C)n[nH]c1C | 3.74 µM
COc1ccc(C(=O)C(CN2CCOCC2)c2ccccc2)cc1F (stereo unspecified) | 17.7 µM
CCOC(=O)c1cc2sccc2n1CC(=O)N1CCCc2ccccc21 | 15.1 µM
Cc1cc(C)cc(-n2ccnc2SCC(=O)Nc2ccc3c(c2)OCCO3)c1 | 28.1 µM
CC(C)C(c1nnnn1C1CCCC1)N1CCCc2ccccc21 (stereo unspecified) | 15.7 µM
CCc1nc(N2CCCCC2)c2oc3ccccc3c2n1 | 16.2 µM
COc1ccc(OCC(O)Cn2c(=N)n(Cc3ccccc3)c3ccccc32)cc1 (stereo unspecified) | 23.9 µM
Cc1nnc(SC(=O)N2c3ccccc3Sc3ccccc32)s1 | 14.6 µM
Cc1cc2c(cc(C(=O)OCC(=O)NCc3cccs3)n2C(C)C)o1 | 25 µM
CCCCN(CCCNC(=O)CN1C(=O)COc2ccccc21)c1ccccc1 | 38.9 µM
Cc1ccccc1S(=O)(=O)Cc1ccc(C(=O)N2CCN(c3cccc(C)c3C)CC2)o1 | 30.8 µM

SMILES | IC50
CCOc1cc(S(=O)(=O)n2cc(-c3ccc(F)cc3)c(N)n2)cc(OCC)c1OCC | 21 µM
CCSC(C)CC1C/C(=N/O)c2c(CC)noc2C1 (stereo unspecified) | 20.7 µM
CCCc1cc(C(=O)Cc2ccc(C(=O)OCC)o2)c(O)cc1O | 18.6 µM
Cc1ccc(Cn2ncn3c(cc4ccccc43)c2=O)cc1 | 14.1 µM
O=C(C1CCCCC1)N1CCC(c2nc3c(nnn3Cc3c(F)cccc3Cl)c(=O)[nH]2)CC1 | 18.2 µM
C=C(C)COc1ccc(-c2n[nH]c(C)c2Oc2ccccc2OC)c(O)c1 | 8.36 µM
Cc1noc(C)c1S(=O)(=O)N(CCc1ccccc1)Cc1ccccc1 | 16.6 µM
Clc1cccc(-c2nc3nc4ccccc4nc3n2Cc2ccco2)c1 | 15 µM
CCc1cccc(NC(=O)c2ccc(NS(=O)(=O)c3c(C)noc3C)cc2)c1 | 7.16 µM
CCOC(=O)c1cnc(-n2nc(C)cc2C)nc1NC1CCCCC1 | 0.54 µM
COC(=O)c1ccc(O)c(Sc2cc(C(=O)OC)ccc2O)c1 | 1.91 µM
Clc1ccc(Nc2nc(-c3cccs3)cs2)nc1 | 80.2 µM
COc1cc2c3c(c1)C1(C(=O)N3C(C)(C)C=C2C)C(C#N)=C(N)Oc2cc(O)ccc21 (stereo unspecified) | 6.64 µM
OC(COc1ccc(Cl)c2ccccc12)CN1CCN(c2ccccn2)CC1 (stereo unspecified) | 11.6 µM
Cn1c(=O)n(CCCOc2ccc(Br)cc2)c2ccccc21 | 13.8 µM
CC1(C)CC2CC(C)(CN2C(=O)c2cc(-c3ccccc3O)on2)C1 (stereo unspecified) | 3.42 µM
Cc1cccc(N=c2oc3cc(O)ccc3cc2C(N)=O)c1 | 23 µM
CSCCOC(=O)C1=C(C)NC(=O)CC1c1ccccc1Cl (stereo unspecified) | 22.9 µM
Oc1ccc(Cl)cc1-c1cc(-c2ccccc2)n[nH]1 | 6.46 µM

SMILES | IC50
O=C(c1ccc(Cl)c(Cl)c1)N(Cc1ccco1)c1ccc(O)cc1 | 3.7 µM
O=C(CCSc1nnc2scc(-c3ccccc3)n12)Nc1nc(-c2ccccc2)ns1 | 16.6 µM
Cc1cc(C)c(C#N)c(SCc2ccc3c(c2)OCO3)n1 | 24.6 µM
Cc1onc(-c2ccccc2)c1C(=O)Nc1nnc(COc2ccc(Cl)cc2)s1 | 2.99 µM
COc1ccccc1-c1nnc(SC/C(O)=C(\C#N)c2nc3ccccc3[nH]2)n1C1CCCCC1 | 10.2 µM
O=C(NCc1ccco1)c1cnn2c1NC(c1ccc(Br)cc1)CC2C(F)(F)F (stereo unspecified) | 12.8 µM
Cn1c(CSc2nc3ccccc3s2)nc2ccccc21 | 22.4 µM
N#Cc1c(NC(NC(=O)c2ccco2)C(=O)c2ccccc2)sc2c1CCCC2 (stereo unspecified) | 13.5 µM
CCCC(=O)c1ccc(N2CCCCCC2)c(F)c1 | 95.6 µM
Cc1nnc(NC(=O)c2ccc(S(=O)(=O)N(C)Cc3ccccc3)cc2)o1 | 3.87 µM
Cc1cc2n(n1)C(c1ccc3c(c1)OCO3)Nc1c(C)cccc1-2 (stereo unspecified) | 29.6 µM
CCOc1ccc(C(=O)C2CCN(CC(=O)Nc3ccccc3N3CCOCC3)CC2)cc1 | 15.6 µM
CCCCCSc1nnc(-c2cc(Br)ccc2N)c(=O)[nH]1 | 5.1 µM
O=C(Nc1ccc(Br)c(Cl)c1)c1ccco1 | 8.74 µM
CN(C)c1ccc(-c2nn3c(-c4ccncc4)nnc3s2)cc1 | 13.6 µM
CCSCC1COC(c2cccn2Cc2ccc(C)cc2)=N1 (stereo unspecified) | 39.4 µM
CC(C)N1CCC2(CC1)N=C(c1ccc3c(c1)OCO3)CC(c1cc(Cl)ccc1O)N2 (stereo unspecified) | 9.86 µM
CCC(C)(C)n1nnnc1C(c1cc2ccc(C)cc2[nH]c1=O)N(Cc1cccnc1)Cc1ccco1 (stereo unspecified) | 15.2 µM
